Compounds with a hit are over-represented: about 4.6% of the library has one in this group of screens.
CHO parental Ca = counter-screen: ATP calcium response change in parental CHO cells; inhibition, % at 5.6 µM; AID 463079; parental CHO-K1, ATP-induced calcium, Fluo-8 fluorescence; 0.63% of 330,000 active;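 active means inhibition above that plate's mean sample inhibition plus 3 SD, cut at about 26% in these data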;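 further: 0% = ATP-challenged DMSO wells and 100% = DMSO wells without ATP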
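Test system: parental CHO cells; detection: calcium-sensitive Fluo-8 fluorescence; evaluation: percent inhibition of calcium signal; also added: ATP as calcium-mobilizing challenge; repeats: one well per compound; control set: ATP-challenged DMSO wells low, unchallenged DMSO wells high; compound: single nominal dose of 5.6 µM per compound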
OX1R antag-1 = blocks the human orexin 1 receptor; inhibition, % at 6.6 µM; OX1R-expressing cells, FRET antagonist read-out; O43613; 1.8% of 330,000 active; in the data active means inhibition mostly above about 38%, no sharp cut-off; inactive means mostly below about 40%;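 further: 0% = agonist challenge alone and 100% = reference antagonist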
Target sequence (O43613 whole entry, looked up): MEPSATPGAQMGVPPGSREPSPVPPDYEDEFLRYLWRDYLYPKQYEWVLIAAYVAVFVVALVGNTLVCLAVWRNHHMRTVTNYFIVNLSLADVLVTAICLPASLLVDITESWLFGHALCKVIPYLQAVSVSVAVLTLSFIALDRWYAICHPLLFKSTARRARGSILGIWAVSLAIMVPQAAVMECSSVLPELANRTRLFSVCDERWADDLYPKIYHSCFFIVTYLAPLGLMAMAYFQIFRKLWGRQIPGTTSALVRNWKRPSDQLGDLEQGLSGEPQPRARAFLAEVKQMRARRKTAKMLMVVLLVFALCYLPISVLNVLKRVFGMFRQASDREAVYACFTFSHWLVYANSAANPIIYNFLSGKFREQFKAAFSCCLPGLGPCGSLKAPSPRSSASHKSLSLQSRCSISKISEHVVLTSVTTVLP
TAAR1 agonist = human TAAR1 agonism; activation, % at 3 µM; CHO RD-HGA16 TAAR1, Fluo-8 calcium fluorescence; vehicle wells 0%, saturating PEA agonist 100%; 0.99% of 360,000 active; Q96RJ0;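 active means activation above the mean activation of all test compounds in the run plus 3 SD, cut at about 38% in these data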
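Assay system – CHO-derived RD-HGA16 cells with stable Gα16 and human TAAR1 · Compound dosing – one-point dosing at 3 µM (nominal) · Incubation – 17-24 h seeding, 75 min 37 °C dye, 30 min RT · Measured by – kinetic Fluo-8 calcium fluorescence · Control set – DMSO vehicle as 0%, PEA at EC100 as 100% · Repeats – single well for each compound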
TAAR1 antag = antagonists of human TAAR1; Q96RJ0; AID 624466; inhibition, % at 3 µM; 1.5% of 360,000 active; CHO RD-HGA16 TAAR1, Fluo-8 calcium fluorescence, antagonist;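 active means inhibition above a per-plate cutoff, the mean inhibition of test compounds on that plate plus 3 SD, cut at about 49% in these data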;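 further: 0% = DMSO plus EC80 beta-PEA response and 100% = DMSO alone without agonist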
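Test system – hTAAR1-expressing CHO RD-HGA16 cells, Gα16-coupled · Also added – β-PEA at EC80 concentration, post-compound challenge · Compound – 3 µM, single point · Incubation – dye loading 75 min at 37 °C, then 30 min room temperature · Measured by – Fluo-8 intracellular calcium dye fluorescence, real-time kinetic reads · Benchmarks – vehicle and agonist controls · Replicates – singlicate, one well per test compound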
OX1R antag-2 = human HCRTR1 antagonism | CHO/OX1R cells, Fluo-8 calcium fluorescence, orexin A | 0.43% of 330,000 active | inhibition, % at 5 µM;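 active means inhibition above its plate's threshold, mean inhibition of all tested compounds on the plate plus 3 SD, cut at about 37% in these data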;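 further: 0% = orexin A challenge wells and 100% = SB-334867-A antagonist wells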
GPR7 antag = antagonists of human GPR7 (neuropeptides B/W receptor 1); P48145; GPR7-expressing cells, fluorescence antagonist assay; inhibition, % at 4.4 µM; 1.1% of 290,000 active; in the data active means inhibition above about 16%, passing the limit was not always enough;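 further: cells stimulated with the agonist NPW; 0% = agonist with vehicle and 100% = vehicle without agonist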
TAAR1 ag conf = confirmation of human TAAR1 agonists; AID 651783; 82% of 2,400 active; shares compounds with TAAR1 agonist; activation, % at 3 µM; CHO RD-HGA16 TAAR1, Fluo-8 calcium fluorescence; scaled: DMSO 0%, maximal phenethylamine 100%;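 active means activation above a cutoff set at the run's mean compound activation plus 3 SD, cut at about 39% in these data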
Ga16 nonsel ag = nonselective agonist in parental cells, TAAR1 agonist counter-screen; shares compounds with TAAR1 agonist; CHO-Ga16 parental, Fluo-8 calcium fluorescence; normalized to maximal ATP response, DMSO zero; activation, % at 3 µM; 50% of 2,400 active; AID 651787;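 active means activation above the run cutoff, the mean activation over all tested wells plus 3 SD, cut at about 12% in these data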;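 further: 0% = DMSO wells and 100% = maximal ATP response on the peak over basal ratio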
TAAR1 desens = TAAR1 response desensitization, agonist counter-screen. inhibition, % at 3 µM. shares compounds with TAAR1 agonist. CHO RD-HGA16 hTAAR1, Fluo-8 calcium, beta-PEA response inhibition. AID 651951. 46% of 2,400 active;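 active means inhibition above the run cutoff, the mean inhibition of all test compounds plus 3 SD, cut at about 49% in these data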;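 further: beta-PEA stimulus applied at its EC80; loss of beta-PEA calcium signal after compound pretreatment read as receptor desensitization; 0% = DMSO with beta-PEA at EC80 and 100% = DMSO alone without agonist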
Ga16 nonsel ant = counter-screen for TAAR1 agonists: nonselective Ga16 antagonists. shares compounds with TAAR1 agonist. CHO-Ga16 ATP-induced calcium, Fluo-8 fluorescence. inhibition, % at 3 µM. 39% of 2,400 active;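 active means inhibition above the plate's mean compound inhibition plus 3 SD, computed per plate, cut at about 22% in these data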;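 further: 0% = EC80 ATP with DMSO and 100% = DMSO wells without ATP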
Active calls of the source: *; . = not tested or not shown.

SMILES	CHO parental Ca	OX1R antag-1	TAAR1 agonist	TAAR1 antag	OX1R antag-2	GPR7 antag	TAAR1 ag conf	Ga16 nonsel ag	TAAR1 desens	Ga16 nonsel ant
COc1ccc(S(=O)(=O)Nc2cc(S(=O)(=O)N3CCOCC3)ccc2OC)cc1	-7	2	5	4	-11	.	.	.	.	.
Cc1ccccc1OCC(=O)NNC(=S)NC(=O)c1ccco1	-5	4	65*	14	7	-9	29	23*	12	20
O=C(O)c1ccc(-n2cc(C(=O)c3ccccc3O)cn2)cc1	-6	0	65*	14	-8	3	19	9	13	14
Cc1ccn2c(=O)nc(SCC(=O)N3CCN(c4ccccc4)CC3)nc2c1	-9	4	1	-12	-16	.	.	.	.	.
CN(C)CCCNC(=S)Nc1ccc(-c2ccccc2)cc1	-8	2	22	0	-8	11	.	.	.	.
O=C(c1cccnc1)N1CCc2ccccc2C1	-4	26	59*	-6	-5	4	40*	2	3	8
O=C(/C=C/[C@H]1O[C@@H](n2cnc3c(NC(=O)c4ccccc4)ncnc32)[C@H](O)[C@@H]1O)NCc1ccc2c(c1)OCO2	.	.	1	-1	.	.	.	.	.	.
O=C(Nc1ccccc1F)c1ccc(OCc2ccccc2)cc1	10	8	.	.	-4	0	.	1	.	13
CCN(CC)CCCN1C(=O)CSC1c1ccc([N+](=O)[O-])cc1 (stereo not given)	-7	58	52*	7	-13	4	1	2	9	4
CCCCN(CCCC)c1ccc(C(=O)c2ccccc2C(=O)O)c(O)c1	94*	18	107*	92*	78*	8	38*	39*	64*	57*
O=C(Nc1ccc(F)cc1)c1ccccc1F	-8	-1	9	-2	4	-7	.	.	.	.
CCSC1=NSC2=NC(=O)/C(=C\c3coc4ccccc4c3=O)C(=N)N12	59*	44	252*	108*	54*	10	204*	279*	103*	99*
Cc1ccsc1/C=N/NC(=O)Cn1nc(C)c([N+](=O)[O-])c1C	-15	5	45*	-6	-28	-7	72*	0	55*	6
O=C1CC2(CCCC2)C(=O)N1CN1CCN(S(=O)(=O)c2cc(F)ccc2F)CC1	.	.	1	6	.	.	.	.	.	.
CCOc1ccc(NC(=O)N2CCC(c3ccc(C)cc3)C2)cc1 (stereo not given)	-8	13	51*	38	-7	-4	7	4	11	10
CC(=O)c1ccc(NC(=O)Nc2ccccc2)cc1	-4	14	54*	15	-6	12	68*	11	55*	14
CC1CCN(C(=O)CN(c2cccc(F)c2)S(C)(=O)=O)CC1	-18	13	7	-8	-22	-10	.	.	.	.
CCOC(=O)c1cc(C)n(CCc2ccccc2)c1C	-24	13	51*	20	-20	18	64*	6	47	9
O=C(COC(=O)Cn1cnc2ccccc2c1=O)Nc1ccc(Cl)c(C(F)(F)F)c1	-19	0	27	8	-24	-4	.	.	.	.
C[C@H](CO)N1C[C@H](C)[C@@H](CN(C)S(=O)(=O)c2ccc(F)cc2)Oc2ccc(NC(=O)C3CCCCC3)cc2C1=O	-20	8	8	13	-39	.	.	.	.	.
COc1ccccc1N1CCN(C(=O)c2ccc(CS(=O)(=O)c3ccccc3OC)o2)CC1	-9	9	59*	38	-15	-8	59*	21*	55*	34*
Cc1ccc(CS(=O)(=O)c2ccc(C(=O)N3CCN(c4ccccn4)CC3)cc2[N+](=O)[O-])cc1	-1	9	7	47	-18	9	.	.	.	.
O=C(Cn1cnc([N+](=O)[O-])n1)N/N=C/c1ccccc1O	-11	49	53*	4	-8	7	69*	5	24	-1
CCn1c(=O)n(CC)c2cc(N3CCCC3)c(NC(=O)c3ccc(C)cc3)cc21	-24	12	46*	-23	-39	-2	1	1	2	11
COc1ccc(NC(=O)Nc2ccc3c(c2)CCC3)cc1OC	5	37	5	17	-11	-7	.	.	.	.
SMILES	CHO parental Ca	OX1R antag-1	TAAR1 agonist	TAAR1 antag	OX1R antag-2	GPR7 antag	TAAR1 ag conf	Ga16 nonsel ag	TAAR1 desens	Ga16 nonsel ant
O=C1c2ccccc2C(=O)N1/N=C/c1ccc(O)c(O)c1	10	11	-1	0	2	-4	.	.	.	.
Cc1ccc(C)c(OCCC(=O)NCCc2ccc(F)cc2)c1	-7	8	-3	-25	-15	7	.	.	.	.
CC1(C)CC(=O)/C(=C(/O)Cc2ccccc2)C(=NCCc2ccccc2)C1	-26	14	56*	-3	-40	-4	71*	0	47	2
COc1ccc(COC(=O)CCS(=O)(=O)c2ccc(C)cc2)cc1F	-4	6	-1	-21	-11	.	.	.	.	.
O=C1c2c(-c3ccc(Br)cc3)noc2CCN1Cc1cn(-c2ccccc2)nn1	.	.	3	-30	.	.	.	.	.	.
Nc1cc(OC(=O)c2c(F)cccc2Cl)nn1S(=O)(=O)c1ccccc1	8	36	54*	-7	-5	1	51*	22*	10	18
CCOc1ccc(S(=O)(=O)Nc2nc3ccccc3nc2Cl)cc1	-12	22	0	0	-6	0	.	.	.	.
Cc1ccc(N2C(=O)c3cccc4c(N)ccc(c34)C2=O)c2cccnc12	65*	2	230*	79*	74*	19*	105*	126*	61*	69*
CCc1c(Cc2ccccc2)ncn1CCc1ccccc1OC	.	.	52*	-1	.	.	75*	2	21	10
CCOc1ccccc1NC(=O)c1ccc(OCC)c([N+](=O)[O-])c1	-18	22	10	9	8	-3	.	.	.	.
